From PubChem
In the library only some 2.3% were active in any assay of this set; here they are far more common.
CRFBP-R2 block: antagonists of CRF-BP/CRF-R2 complex, primary screen, cell-based, HEK293, calcium dye fluorescence, uHTS | CRF-induced calcium fluorescence | inhibition, % at 11.8 µM | 0.59% of 350,000 active;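 active = inhibition of the ligand-induced calcium signal above about 50% at the single tested concentration, limit read from the data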
CRFR2-BP ag: agonists of CRF-BP/CRF-R2 complex, primary screen, cell-based, HEK293, calcium dye fluorescence, uHTS; CRF-binding protein / CRF receptor 2 complex (human); calcium dye fluorescence (FLIPR); percent of saturating CRF peptide response; activation, % at 13.2 µM; 0.46% of 350,000 active;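 active = activation of at least 50%, plus an integration ratio under a set limit after plate pattern correction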;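 also: plate controls were neutral control wells without compound for no effect and CRF at EC100 for full effect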
Rpn11 inh: Rpn11 (PSMD14) deubiquitinase inhibitors, primary screen, biochemical, fluorescence polarization, uHTS. human 26S proteasome, Ub4-pepOG fluorescence polarization; 20S core pre-blocked with epoxomicin. calls only at 20 µM. AID 588493, 2011. 0.59% of 360,000 active;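 active = inhibition at 20 µM, scaled to each plate's controls, above about 33%, limit read from the data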
TPT1 inh: Candida albicans TPT1 enzyme inhibitors, primary screen, biochemical, fluorescence polarization. AID 1962, 2009. recombinant caTPT1, FP RNA substrate dephosphorylation. 0.81% of 300,000 active. tRNA 2'-phosphotransferase TPT1 (Candida albicans SC5314). inhibition, % at 5 µM;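 active = inhibition above the mean of all tested compounds plus 3 SD, set per screening campaign, cut at about 24% in these data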;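 also: plate controls were DMSO alone for no effect and ferristatin control at 100 nM for full effect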
HNF4A DNA FP: change in binding of human HNF4A to DNA, primary screen, biochemical, fluorescence polarization, FITC-DNA | 1 h | Hepatocyte nuclear factor 4-alpha (Homo sapiens), P41235 | 0.3% of 360,000 active | AID 1224865, 2016 | activity change, % at 10 µM; in the data active = activity change above about 30%, passing the limit was not always enough
CSN inh: inhibitors of CSN-mediated cullin deneddylation, primary screen, biochemical, fluorescence polarization, uHTS | Purified CSN, SCF-Nedd8-OG deneddylation | inhibition, % at 12.5 µM | 0.38% of 360,000 active;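 active = pattern-corrected inhibition above about 35%, with an unprinted fluorescence ratio check between 0.5 and 1.5, limit read from the data, passing the limit was not always enough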;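 also: 0% = enzyme with substrate and 100% = substrate without enzyme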
Target sequence (Q92905 whole entry, looked up, one chain of several): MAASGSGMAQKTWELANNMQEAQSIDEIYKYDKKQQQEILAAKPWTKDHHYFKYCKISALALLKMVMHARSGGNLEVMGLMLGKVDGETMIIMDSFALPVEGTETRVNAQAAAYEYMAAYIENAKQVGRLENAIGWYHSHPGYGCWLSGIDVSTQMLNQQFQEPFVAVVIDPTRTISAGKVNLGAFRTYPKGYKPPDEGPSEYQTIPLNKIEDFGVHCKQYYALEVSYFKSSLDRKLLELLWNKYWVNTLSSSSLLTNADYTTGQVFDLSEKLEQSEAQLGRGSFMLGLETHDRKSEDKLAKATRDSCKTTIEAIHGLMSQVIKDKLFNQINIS
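Material: purified human Csn5 enzyme expressed in HEK293T cells / Medium: Tris buffer pH 7.5, NaCl, DTT, Tween-20, trehalose, ovalbumin / Compound dosing: 12.5 µM single point / Schedule: 90 min incubation of compound, enzyme and substrate at room temperature / Signal: fluorescence polarization of the substrate / Control set: no-enzyme wells high, enzyme-with-substrate wells low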
TPT1 inh confirm: Candida albicans TPT1 inhibitors, confirmation, biochemical, fluorescence polarization, triplicate; shares compounds with TPT1 inh; recombinant caTPT1, RNase T1 coupled; inhibition, % at 5 µM; 74% of 2,400 active; AID 2149, 2009;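 active = inhibition above the primary screen limit, the mean inhibition of all tested compounds plus 3 SD, cut at about 25% in these data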
RNase T1 counter: RNase T1 inhibitors, counter-screen for TPT1 inhibitor project, biochemical, fluorescence polarization; shares compounds with TPT1 inh; RNase T1 cleavage, 1536-well; inhibition, % at 5 µM; 83% of 2,400 active;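 active = inhibition above the solvent-only control well mean plus 3 SD, limit set per screening run, cut at about 23% in these data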;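 also: plate controls were DMSO wells with enzyme for no effect and wells without RNase T1 for full effect; inhibitors block cleavage so intact labeled substrate keeps polarization high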
Target sequence (P00651 whole entry, looked up): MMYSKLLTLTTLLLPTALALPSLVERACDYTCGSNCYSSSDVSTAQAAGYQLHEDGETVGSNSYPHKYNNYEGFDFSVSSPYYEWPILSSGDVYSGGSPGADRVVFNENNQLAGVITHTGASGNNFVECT
* hit, by the source's call; i = inactive; . = no result shown.

SMILES	CRFBP-R2 block	CRFR2-BP ag	Rpn11 inh	TPT1 inh	HNF4A DNA FP	CSN inh	TPT1 inh confirm	RNase T1 counter
Cc1[nH]c2ccccc2c1CCN(Cc1cccs1)C(=S)Nc1ccccc1	1	0	i	3	-2	5	.	.
COc1ccc(OC)c(-n2nnnc2SCC(=O)NCc2ccc3c(c2)OCO3)c1	3	-2	i	1	-4	2	.	.
CC1=Nc2ccccc2/C1=C\c1nc(-c2ccc(C(F)(F)F)cc2)oc1O	-205	121*	i	156*	-53	-71	152*	142*
CC(C)(C)C(=O)NC(=S)NNC(=O)c1sc2ccccc2c1Cl	-262	226*	i	27*	0	-4	0	1
CN(C)c1ccc(/C=N/N=C2/NC(=O)/C(=C/c3ccc([N+](=O)[O-])cc3)S2)cc1	47	-1	i	44*	5	1	49*	63*
O=C(CSc1nc2ccccc2c(=O)[nH]1)N1CCN(S(=O)(=O)c2ccccc2)CC1	-11	0	i	-1	-4	1	.	.
O=C(/C=C/c1ccc(O)cc1)c1ccccc1	-24	0	i	4	0	6	.	.
O=Cc1ccc(N2CCCC2)o1	-7	-1	i	0	0	-1	.	.
COc1ccccc1CCNC(=O)c1cc(COc2cccc(C(F)(F)F)c2)on1	-5	-1	i	1	3	-4	.	.
COc1ccccc1N=Nc1nc(-c2ccccc2)c(-c2ccccc2)[nH]1	2	-1	i	25*	19	7	33*	42*
O=C1c2ccccc2S(=O)(=O)c2cc(N3CCC(C(=O)N4CCCCC4)CC3)ccc21	-23	36	.	58*	.	.	78*	88*
O=C(O)c1ccc(N/N=C/c2cccc3nccnc23)cc1	1	-1	i	8	-2	-4	.	.
Cc1nn(-c2ccccc2)c(N)c1Sc1cccc([N+](=O)[O-])c1	21	1	i	-7	0	-1	.	.
COC(=O)c1[nH]c2cccc(OC)c2c1NC(=O)CN(C)CC1OCCO1	15	-1	i	-3	2	0	.	.
Cc1ccc(-c2nc(CS(=O)(=O)CC(=O)NCc3cccc(F)c3)c(C)o2)cc1	8	0	i	3	-1	-5	.	.
CC/C(C)=N\N=C\c1c(O)n(CC)c2cc(C3=NNC(=O)CC3)ccc12	-31	1	i	51*	11	12	35*	47*
CCCNC(=O)NC(=O)COC(=O)/C=C/c1cc(Br)ccc1F	-4	1	i	-4	1	-7	.	.
NC(=S)N/N=C/c1ccc(-c2ccc([N+](=O)[O-])cc2)o1	8	-1	i	27*	6	3	36*	47*
O=C(/C=C/c1cn(CC(O)CN2CCCCC2)c2ccccc12)c1cccs1 (stereo unspecified)	-80	63*	.	64*	22	34	65*	72*
CCN1C(=O)/C(=C2/Sc3ccc(OC)cc3N2C)SC1=Nc1ccc(OC)cc1	-6	0	i	3	4	-5	.	.
CC1CC(C)CN(CCCNC(=O)CN2C(=O)c3cccnc3Oc3ccccc32)C1 (stereo unspecified)	-6	1	i	1	-1	-3	.	.
Cn1c(=O)[nH]c(=O)c2c1nc(SCC(=O)O)n2CCOc1ccccc1	-3	0	i	-1	0	0	.	.
Cc1cc(=O)[nH]c2c1c(C)nn2C1CCCC1	6	-4	i	-3	-2	-9	.	.
C=CCN1C(=O)C2(NNc3ccccc3O2)c2ccccc21 (stereo unspecified)	-12	8	.	85*	71*	29	103*	107*
CSc1nnc(C)c(/C=C/Nc2ccc(F)cc2)n1	-52	22	i	116*	17	-6	101*	105*
SMILES	CRFBP-R2 block	CRFR2-BP ag	Rpn11 inh	TPT1 inh	HNF4A DNA FP	CSN inh	TPT1 inh confirm	RNase T1 counter
CCOc1ccc(-c2cc(NC(=O)c3c(F)cccc3F)c(C(=O)O)s2)cc1	48	0	i	.	0	0	.	.
N#C/C(=C\c1ccc([N+](=O)[O-])o1)C(=O)Nc1ccc(F)cc1	-29	10	.	39*	15	23	42*	55*
Cc1ccccc1-n1c(C)cc(/C=N/Nc2ccc([N+](=O)[O-])cn2)c1C	2	6	i	38*	11	6	41*	56*
O=C(CCN1N=C(c2ccccc2)CCC1=O)NCC1COc2ccccc2O1 (stereo unspecified)	18	-2	i	1	2	0	.	.
O=c1cc(O)c2sc3nc(-c4cccnc4)cc(C(F)(F)F)c3c2[nH]1	-32	19	i	32*	12	11	28*	40*
COc1ccc(OC)c(/C=C2/Sc3ccccc3C2=O)c1	-207	197*	.	111*	75	63	101*	102*
NC(=O)CSc1nnc(-c2ccc(S(=O)(=O)N3CCCCC3)cc2)n1-c1ccccc1	-63	37	i	-1	2	-4	.	.
Nc1c(C(=O)O)sc2nc(-c3ccccc3)cc(-c3ccc(F)cc3)c12	-5	3	.	29*	35*	8	27*	38*
O=C(O)CN1C(=O)SC(Nc2ccc(C(=O)O)cc2)C1=O (stereo unspecified)	26	3	i	-6	1	-4	.	.
O=C(N/N=C/c1sc(N2CCOCC2)nc1-c1ccccc1)c1cccc(S(=O)(=O)N2CCOCC2)c1	-7	13	.	60*	25	21	60*	69*
S=C(Nc1ccc(Cl)cc1)N(CCCN1CCOCC1)Cc1cccs1	0	-1	i	57*	2	1	4	5
Cc1cc([N+](=O)[O-])ccc1-c1ccc(/C=N/NC(=O)Cc2ccccc2)o1	-24	7	i	24*	-25	-10	24*	37*
O=C(O)c1ccccc1N/N=C\c1ccnc2ccccc12	15	2	i	24*	-4	4	18	30*
